Reference: PubChem BioAssay
Values without a mark were called inactive. Results filed as inconclusive are left out. Active and inactive are the calls of the source.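 The calls were made as follows, unless noted: active = growth inhibition above 25% in both replicates, a cutoff set 3 SD above the mean; inconclusive = above 25% in only one replicate; inactive = the rest.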

Experiments:
[1] = S. cerevisiae growth inhibition in permissive medium (OD615), pilot counter-assay for S. cerevisiae lifespan shortening project, permissive growth control (AID 705); details: OD615, 24 h, at 10 µM, hits give high values
Procedure, shortened: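 Timing: 24 h exposure, 30 °C / Material: Saccharomyces cerevisiae strain carrying genetically modified DeaD replicative-lifespan system / Signal: OD at 615 nm / Compound: 10 µM single dose, 0.25% DMSO / Medium: SC raffinose/galactose permissive medium / Evaluation: reduction in yeast growth (OD615)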

[2] = S. cerevisiae growth inhibition in restrictive medium, OD615, pilot screen, restrictive growth control, yeast lifespan reduction project (AID 706;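 active = growth inhibition above a set limit, 3 SD over mean compound inhibition, in both replicates, cut at about 43% in these data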;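 also: modified DeaD lifespan yeast strain shifted to restrictive glucose medium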); details: OD615, 48 h, at 10 µM, hits give high values
Procedure, shortened: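 System: Engineered S. cerevisiae DeaD strain | Detection: OD615 | Buffer or medium: CSMM-D glucose medium | Doses: 10 µM compound, 0.25% DMSO | Timing: 4 h pre-growth plus 48 h compound exposure, 30 °C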

[3] = doxorubicin toxicity protection in MRP-1 cells – H69AR cells, CellTiter-Glo, duplicate, MRP-1 activator project, pilot screen (AID 807;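 active = viability increase at or above a cutoff of the median across tested compounds plus 3 SD, cut at about 8.5% in these data, passing the limit was not always enough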;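 also: compound pretreatment 18-22 h then 72 h combined with doxorubicin; 0% = doxorubicin alone and 100% = vehicle without doxorubicin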); details: H69AR viability with doxorubicin, CellTiter-Glo luminescence; at 10 µM; hits give high values
[4] = viability of HCT116 without oncogenic beta-catenin – human colon tumor cells, pilot screen (AID 823;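 active = cell viability at or below a set limit in both duplicate runs, the limit being the all-compound median minus 4 SD, cut at about 23% in these data, passing the limit was not always enough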;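 also: 0% = wells killed by 20 µM Hyamine and 100% = untreated DMSO cell wells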); details: HCT116 beta-catenin knockout viability, CellTiter-Glo, 60 h; at 10 µM; hits give low values
[5] = viability of PTEN-null HCT116 cells – cell-based, HCT116 clonal line, CellTiter-Glo, pilot screen (AID 824;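 active = viability at or below 27.92% in each of two runs, the all-compound median minus 4 SD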;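 also: 0% = 20 µM Hyamine control and 100% = vehicle cell control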); details: HCT116 PTEN-deleted viability, 60 h, at 10 µM, hits give low values
[6] = RAM pathway blockade in budding yeast – dse1pr::URA3 reporter, 5-FOA selection, pilot screen (AID 869;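 active = inhibition over a set limit, the all-compound mean plus 3 SD, in both replicate runs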;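 also: 0% = DMSO wells with no growth and 100% = 10 µM 1-NA-PP1 with full growth; RAM network block rescues cells from 5-FOA so hits raise OD615 growth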); details: S. cerevisiae dse1pr::URA3 5-FOA growth, OD615, 2 d; at 10 µM; hits give high values; strain carries analog-sensitive mutant Cbk1 kinase
[7] = RAM signaling pathway blockade in yeast – S. cerevisiae, Pdr1DBD-CYC8 efflux-inhibited sensitized strain, primary screen (AID 1298;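 active = RAM network inhibition above 8.4% in each of two replicates, 3 SD over the compound average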;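 also: 0% = DMSO untreated cells without growth and 100% = 10 µM 1-NA-PP1 full growth; higher means more yeast growth rescued from 5-FOA killing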); details: S. cerevisiae cbk1-as DSE1-URA3 strain, 5-FOA growth OD615, 2 d; at 50 µM; hits give high values

Row | Compound | growth inhibition [1] [%] | growth inhibition [2] | viability increase [3] [%] | viability [4] [%] | viability [5] [%] | inhibition [6] [%] | RAM network inhibition [7] [%]
1 | CC(=O)Oc1c(Cl)c(N2CCOCC2)c(OC(C)=O)c2ccccc12 | -22.8 | -7.78% | -6.81 | 70.4 | 79 | -0.75 | 2.47
2 | COc1ccc(C(=O)OCCN2C(=O)c3ccccc3C2=O)cc1 | -3.96 | -5.23% | -0.3 | 100 | 93.7 | 0.645 | 7.05
3 | COC(=O)CC1Oc2ccc(C)cc2NC1=O (centres undefined) | -4.56 | -1.75% | 2.26 | 101 | 101 | 0.27 | 2.35
4 | O=C(CCCc1c[nH]c2ccccc12)N1CCN(c2ccc(N3CCOCC3)nn2)CC1 | -2.69 | -3.36% | -1.4 | 102 | 105 | 0.485 | -0.41
5 | COc1ccc(N2CCN(C(=O)C3CCCN(S(=O)(=O)c4cccc5cccnc45)C3)CC2)cc1 (centres undefined) | 7.46 | -2.35% | -3.75 | 69.6 | 68.2 | 0.045 | 2.71
6 | Cc1csc2ncc(C(=O)Nc3ccc4c(c3)OCCO4)c(=O)n12 | -13.1 | -17.3% | -2.34 | 102 | 97.5 | 2.96 | 6.97
7 | Cc1cc(-c2nnco2)c(C)n1-c1ccc(F)cc1 | -8.75 | -5.7% | -2.15 | 84.2 | 85.3 | 0.83 | 4.69
8 | Cc1ccc(S(=O)(=O)N2C3C=CC(C3)C2C(=O)O)cc1 (centres undefined) | 3.23 | -3.31% | -0.3 | 94.3 | 99.9 | 0.08 | 1.2
9 | C=CCn1c(NC(C)c2cc(Cl)ccc2O)nc2ccccc21 (centres undefined) | -8.04 | -0.215% | -0.96 | 68.6 | 65.1 | 0.29 | -1.03
10 | COC(=O)C(C)Sc1nnc(Cc2cc(=O)[nH]c(=O)[nH]2)n1-c1ccc(OC)cc1 (centres undefined) | 8.07 | 4.31% | 0.81 | 106 | 101 | 1.41 | 2.47
11 | Cc1cc(-c2ccco2)n(CC(=O)NCCN(C)C)n1 | -3.33 | 1.02% | -0.48 | 98.8 | 94.5 | 2.31 | 0.37
12 | Cc1c(C(=O)N2CCCC2)oc2c1-c1[nH]ncc1CC2 | -15.2 | -14.4% | -1.8 | 105 | 94.2 | 0.715 | 2.08
13 | COc1cccc(C(c2sc3ncnn3c2O)N2CCc3ccccc3C2)c1 (centres undefined) | -0.12 | 2.29% | 2.58 | 104 | 93.2 | 1.8 | 11.3
14 | Cc1ccc(/C(O)=C2/C(=O)C(=O)N(CCN3CCOCC3)C2c2cccnc2)cc1 (centres undefined) | 6.32 | 4.34% | 0.49 | 93.5 | 102 | -0.11 | 0.7
15 | CCOC(=O)N1CCN(C(=O)CSc2nc3c(cnn3-c3ccc(C)cc3)c(=O)[nH]2)CC1 | -0.175 | 4.84% | -4.44 | 95.7 | 94.1 | -0.44 | 3.12
16 | O=C(NCCN1CCCCCC1)C1CCC(CNS(=O)(=O)c2cccc3cccnc23)CC1 (centres undefined) | -8.39 | -3.45% | -3.58 | 90.7 | 93.8 | 1.59 | 10

Row | Compound | growth inhibition [1] [%] | growth inhibition [2] | viability increase [3] [%] | viability [4] [%] | viability [5] [%] | inhibition [6] [%] | RAM network inhibition [7] [%]
17 | O=C(c1ccccc1NS(=O)(=O)c1cccs1)N1CCCC1 | -1.34 | 3.17% | -0.63 | 93.1 | 94.1 | 1.84 | 1.28
18 | CN(C)c1ccc(C2N3CC4(C)CN2CC(C)(C3)C4O)cc1 (centres undefined) | -21.5 | -10.9% | 0.46 | 101 | 99 | 2.33 | 2.42
19 | CC(=O)Nc1ccc(S(=O)(=O)N2CCSCC2)cc1 | -14.7 | -27.7% | -2.25 | 98.6 | 98.5 | 1.88 | 3.21
20 | CC1(C)CC2CC(C)(CN2C(=O)C23CCC(C)(C(=O)O2)C3(C)C)C1 (centres undefined) | -6.75 | -1.53% | -1.13 | 92.5 | 91.1 | 2.16 | 4
21 | COc1ccc(S(=O)(=O)N2CCN(CCO)CC2)cc1-c1nnc2c3ccccc3c(C)nn12 | -4.39 | -6.93% | -0.85 | 101 | 101 | 1.31 | 0.95
22 | CCN(CC)CCCNC(=O)Cn1ncc2c(=O)oc3ccc(C)cc3c21 | -23.9 | -25.6% | -1.87 | 101 | 92.3 | 2.04 | 5.92
23 | Nc1cc(C(F)(F)F)ccc1C(=O)O | 9.88 | 9.9% | -1.66 | 97.3 | 95.3 | 0.43 | 0.63
24 | Cc1nc(N2CCN(C)CC2)c2sc(=S)n(-c3ccccc3)c2n1 | -1.92 | -1.67% | -4.61 | 93.4 | 86.1 | 1.31 | 3.03
25 | Cc1c(C#N)c2ccccc2n1CC(=O)NCCc1c[nH]c2ccccc12 | -12.2 | 5.17% | -6.08 | 52.7 | 64.3 | 3.73 | 8.41
26 | Cc1ccc2c(c1)c1c(n2CC(O)CN2C(=O)CNC2=O)C(=O)CCC1 (centres undefined) | 3.38 | 7.05% | 4.52 | 101 | 101 | 1.74 | 3.57
27 | COCCn1c(SCC(=O)Nc2cc(Cl)ccc2OC)nc2c(c1=O)SC(C)C2 (centres undefined) | 1.23 | 0.95% | -6.28 | 83.3 | 78 | 2.55 | -0.36
28 | COc1cccc(-c2nc(CS(=O)(=O)CC(=O)N3CCN(C4CCCCC4)CC3)c(C)o2)c1 | 1.34 | -1.93% | -2.59 | 86.4 | 100 | 0.41 | 3.35
29 | COc1ccccc1N1CCN(C(=O)COc2ccc(C)cc2Br)CC1 | -7.34 | -9.51% | -1.4 | 83.5 | 72.4 | -0.16 | 2.61
30 | Cc1oc(-c2cccs2)nc1CS(=O)CC(=O)NC1CCCCCC1 (centres undefined) | 11.3 | 51.7% (active) | -2.99 | 75.4 | 84.5 | -0.045 | -1.22
31 | COCCN1C(=O)c2ccccc2C(C(=O)NCCN(C)C)C1c1ccc(F)cc1 (centres undefined) | -15 | -19.9% | -1.59 | 92.1 | 98.4 | 1.89 | 2.13
32 | CSC1=NCCN1C(=O)COc1ccccc1 | 5.44 | -6.09% | 1.95 | 97.8 | 104 | 1.57 | 2.21
